In ChEMBL document CHEMBL4428057, “Discovery, Synthesis, and Evaluation of 2,4-Diaminoquinazolines as a Novel Class of Pancreatic β-Cell-Protective Agents against Endoplasmic Reticulum (ER) Stress” (J Med Chem, 2016):
The source made the active and inactive calls.

Assays:
Beta-TC6 = test: Protection against tunicamycin induced endoplasmic reticulum stress in mouse BetaTC6 cells assessed as increase in cell viability after 72 hrs by MTT assay; format: functional, cell-based
Outline: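 βTC6 cells (DMEM, 15% FBS) seeded at 3×10^3/well in 384-well plates with Tm 0.25 µg/mL ± compound or DMSO for 72 h. Viability by CellTiter-Glo (ATP luminescence) or MTT: 3 h with reagent at 37 °C, then 4 h with crystal-dissolving solution, absorbance at 570 nm. 3 replicate wells, 3 experiments.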

INS1 [1] = test: Protection against tunicamycin induced endoplasmic reticulum stress in rat INS-1 cells assessed as increase in cell viability at 2.5 to 20 uM after 72 hrs by MTT assay; format: functional, cell-based
Outline: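 INS-1 cells at 3×10^3/well in 384-well plates treated with Tm 0.1 µg/mL ± compound or DMSO for 72 h. MTT reagent for 3 h at 37 °C, crystal-dissolving solution for 4 h, absorbance at 570 nm. Means of 3 replicate wells, representative of 3 experiments, SD.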

INS1 [2] = test: Reversal of tunicamycin induced caspase-3 cleavage in rat INS-1 cells at 20 uM after 2 to 24 hrs by Western blot analysis; format: functional, cell-based
Outline: (§1)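 Western blots of INS-1 cells (8×10^5/60-mm dish) treated with Tm 0.1 µg/mL ± compound 20 µM or DMSO for the indicated times. Lysates with EDTA and phosphatase inhibitors; 20 µg protein on 7% SDS-PAGE, PVDF. Primary antibodies at 1:1000 against ATF4, CHOP, cleaved caspase 3 or PARP; α-tubulin loading control; HRP secondaries. Representative of 3 experiments.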

[3] = target: T1, Eukaryotic translation initiation factor 2-alpha kinase 3 (Rattus norvegicus) (UniProt Q9Z1Z1); test: Inhibition of PERK pathway in rat INS-1 cells assessed as reduction in tunicamycin induced CHOP mRNA levels at 20 uM after 2 to 24 hrs by qRT-PCR method; format: cell-based
T1 sequence (whole entry): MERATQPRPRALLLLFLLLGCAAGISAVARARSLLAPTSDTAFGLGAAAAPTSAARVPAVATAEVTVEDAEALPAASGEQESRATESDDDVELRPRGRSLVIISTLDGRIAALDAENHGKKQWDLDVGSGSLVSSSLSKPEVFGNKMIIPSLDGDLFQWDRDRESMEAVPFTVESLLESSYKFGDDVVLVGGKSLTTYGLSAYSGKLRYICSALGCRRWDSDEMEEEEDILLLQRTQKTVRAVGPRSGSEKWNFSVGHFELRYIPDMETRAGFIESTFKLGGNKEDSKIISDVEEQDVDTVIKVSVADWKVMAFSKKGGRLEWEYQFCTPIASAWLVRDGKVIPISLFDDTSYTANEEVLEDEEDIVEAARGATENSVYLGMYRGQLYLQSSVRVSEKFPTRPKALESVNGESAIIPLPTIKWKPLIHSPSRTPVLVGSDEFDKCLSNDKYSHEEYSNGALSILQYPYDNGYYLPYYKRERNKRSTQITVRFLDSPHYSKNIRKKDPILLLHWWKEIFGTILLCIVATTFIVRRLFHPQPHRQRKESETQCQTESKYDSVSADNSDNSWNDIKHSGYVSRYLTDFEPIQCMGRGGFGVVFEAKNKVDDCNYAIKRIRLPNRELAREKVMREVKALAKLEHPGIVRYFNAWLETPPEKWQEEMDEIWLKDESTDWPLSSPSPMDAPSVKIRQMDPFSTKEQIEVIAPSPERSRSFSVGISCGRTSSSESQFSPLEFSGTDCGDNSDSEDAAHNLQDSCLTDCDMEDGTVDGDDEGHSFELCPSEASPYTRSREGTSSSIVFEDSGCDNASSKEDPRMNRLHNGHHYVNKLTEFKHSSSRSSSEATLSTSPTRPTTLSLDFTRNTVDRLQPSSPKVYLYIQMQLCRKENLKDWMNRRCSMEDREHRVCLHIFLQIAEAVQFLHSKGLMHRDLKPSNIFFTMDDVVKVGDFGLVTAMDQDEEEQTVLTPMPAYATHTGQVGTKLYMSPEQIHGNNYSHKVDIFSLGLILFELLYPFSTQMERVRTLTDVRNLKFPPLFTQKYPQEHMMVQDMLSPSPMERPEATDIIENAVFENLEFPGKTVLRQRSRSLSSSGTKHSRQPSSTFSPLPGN
Outline: (§2)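 ATF4 or CHOP mRNA measured by qRT-PCR in INS-1 cells treated with Tm 0.1 µg/mL ± compound 20 µM or DMSO for the indicated times. Expressed as fold-increase over untreated control; means of 3 replicate wells, representative of 3 independent experiments, SD.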

INS1 [4] = test: Reversal of tunicamycin induced PARP cleavage in rat INS-1 cells at 20 uM after 2 to 24 hrs by Western blot analysis; format: functional, cell-based; outline: as §1
[5] = target: T2, Cyclic AMP-dependent transcription factor ATF-6 alpha (Rattus norvegicus) (UniProt G3V909); test: Inhibition of ATF6 in rat INS-1 cells assessed as suppression of tunicamycin induced Bip mRNA levels at 20 uM after 4 to 24 hrs by qRT-PCR method; format: cell-based
T2 sequence (whole entry): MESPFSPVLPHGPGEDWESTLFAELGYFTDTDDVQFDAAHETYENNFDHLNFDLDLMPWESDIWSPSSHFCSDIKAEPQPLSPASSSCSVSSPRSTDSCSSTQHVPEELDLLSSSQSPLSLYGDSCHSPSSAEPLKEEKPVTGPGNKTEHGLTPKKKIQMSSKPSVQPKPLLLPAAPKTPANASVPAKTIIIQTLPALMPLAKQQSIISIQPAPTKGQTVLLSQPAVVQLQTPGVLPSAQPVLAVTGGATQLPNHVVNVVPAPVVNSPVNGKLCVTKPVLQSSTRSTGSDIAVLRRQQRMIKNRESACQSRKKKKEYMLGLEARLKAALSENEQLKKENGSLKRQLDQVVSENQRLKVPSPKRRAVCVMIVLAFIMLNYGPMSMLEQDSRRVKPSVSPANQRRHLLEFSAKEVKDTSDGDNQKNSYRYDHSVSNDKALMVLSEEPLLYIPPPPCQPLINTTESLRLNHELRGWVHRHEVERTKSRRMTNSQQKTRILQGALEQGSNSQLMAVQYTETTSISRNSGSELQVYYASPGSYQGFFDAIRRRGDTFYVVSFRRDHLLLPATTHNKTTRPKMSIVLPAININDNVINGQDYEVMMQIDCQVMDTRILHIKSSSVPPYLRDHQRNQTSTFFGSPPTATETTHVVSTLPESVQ
Outline: (§3)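 INS-1 cells seeded at 4×10^5/well in 6-well plates, given Tm 0.1 µg/mL ± compound 20 µM or DMSO for the indicated times. Bip or GRP94 mRNA measured by qRT-PCR, expressed as fold-increase over untreated control. Means of 3 replicate wells, representative of 3 independent experiments.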

[6] = target: T2, Cyclic AMP-dependent transcription factor ATF-6 alpha (Rattus norvegicus); test: Inhibition of ATF6 in rat INS-1 cells assessed as suppression of tunicamycin induced GRP94 mRNA levels at 20 uM after 4 to 24 hrs by qRT-PCR method; format: cell-based; outline: as §3
[7] = target: T1, Eukaryotic translation initiation factor 2-alpha kinase 3 (Rattus norvegicus); test: Inhibition of PERK pathway in rat INS-1 cells assessed as reduction in tunicamycin induced ATF4 mRNA levels at 20 uM after 2 to 24 hrs by qRT-PCR method; format: cell-based; outline: as §2

COc1ccc(CNc2nc(N3CCCCC3CO)nc3ccccc23)cc1 (racemic)
active: Activity (Beta-TC6) Dose-dependent effect | Activity (INS1 [1]) | Activity (INS1 [2]) | inhibition [3] | Activity (INS1 [4]) | inhibition [5] | inhibition [6] | inhibition [7]
